Data from ChEMBL document CHEMBL1135395, “Design and synthesis of potent nonpeptidic farnesyltransferase inhibitors based on a terphenyl scaffold” (J Med Chem, 2002).

What was measured:
[1] = target: Protein farnesyltransferase (Homo sapiens, UniProt P49354+P49356); assay: Inhibition of farnesyltransferase from human Burkitt lymphoma (Daudi) cells
Outline: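 Partially purified enzyme from Daudi cells was incubated with [3H]FPP and recombinant H-Ras-CVLS at a range of inhibitor concentrations for 30 min at 37 °C. IC50 was determined.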

[2] = target: Geranylgeranyl transferase type I (Homo sapiens, UniProt P49354+P53609); assay: Inhibition of partially purified Geranylgeranyl transferase type I (GGTase-I) from human Burkitt lymphoma (Daudi) cells
Outline: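 Partially purified enzyme from Daudi cells was incubated with [3H]GGPP and recombinant H-Ras-CVLL at a range of inhibitor concentrations for 30 min at 37 °C. The reaction was stopped and filtered on glass fiber filters to separate free from Ras-bound label.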

SMILES | IC50 [1] [µM] | IC50 [2] [µM]
O=C(O)c1cccc(-c2ccc(NC(=O)c3cccc(S)c3)cc2-c2ccccc2)c1 | > 10 | > 10
COC(=O)c1cccc(-c2ccc(NCc3ccccc3S)cc2-c2ccccc2)c1 | > 10 | > 10
COC(=O)c1cccc(-c2ccc(NC[C@@H](N)CS)cc2)c1 | 0.93 | 100
O=C(O)c1cccc(-c2ccc(NCc3ccc(S)cc3)cc2-c2ccccc2)c1 | > 10 | > 10
COc1cc(NC[C@@H](N)CS)ccc1-c1cccc(C(=O)O)c1 | 0.037 | 35
N[C@@H](CS)CNc1ccc(-c2ccccc2)cc1 | 1.2 | > 100
N[C@@H](CS)CNc1ccc(-c2cccc(C3N=NN=N3)c2)cc1 | 0.03 | 4.4
COC(=O)c1cccc(-c2ccc(NCc3c[nH]cn3)cc2-c2ccccc2)c1 | > 10 | > 10
Cc1cccc(-c2ccc(NC[C@@H](N)CS)cc2)c1 | 0.77 | > 100
O=C(CCS)Nc1ccc(-c2cccc(C(=O)O)c2)c(-c2ccccc2)c1 | 3.8 | > 10
N#Cc1ccc(Cn2cncc2CNc2ccc(-c3cccc(C(=O)O)c3)c(-c3ccccc3)c2)cc1 | 0.43 | 4.4
O=C(O)c1cccc(-c2ccc(NCc3cnc[nH]3)cc2-c2ccccc2)c1 | 2.3 | 5
N[C@@H](CS)CNc1ccc(-c2cccc(C(=O)O)c2)cc1 | 0.15 | 90
COC(=O)c1cccc(-c2ccc(NCc3cccc(S)c3)cc2-c2ccccc2)c1 | > 10 | > 10
O=C(O)c1cccc(-c2ccc(NCc3cccc(S)c3)cc2-c2ccccc2)c1 | > 10 | > 10
Nc1ccc(Cn2cncc2CNc2ccc(-c3cccc(C(=O)O)c3)c(-c3ccccc3)c2)cc1 | – | 7
COC(=O)c1cccc(-c2ccc(NCc3ccc(S)cc3)cc2-c2ccccc2)c1 | > 10 | > 10
O=C(O)c1cccc(-c2ccc(NCc3cncn3Cc3ccc([N+](=O)[O-])cc3)cc2-c2ccccc2)c1 | 0.45 | 3.9
COC(=O)c1cccc(-c2ccc(NC(=O)c3cccc(S)c3)cc2-c2ccccc2)c1 | > 10 | > 10
CSCC[C@H](NC(=O)c1ccc(NC[C@@H](N)CS)cc1)C(=O)O | 0.15 | –
N[C@@H](CS)CNc1ccc(-c2cccc(C(=O)O)c2)c(-c2ccccc2)c1 | 0.02 | 0.64
CCCOc1cc(NC[C@@H](N)CS)ccc1-c1cccc(C(=O)O)c1 | 0.041 | 2.4
COC(=O)c1cccc(-c2ccc(NC(=O)CCS)cc2-c2ccccc2)c1 | > 10 | > 10
COC(=O)c1cccc(-c2ccc(NCc3cncn3Cc3ccc(N)cc3)cc2-c2ccccc2)c1 | 5.6 | > 10
COC(=O)c1cccc(-c2ccc(NCc3cncn3Cc3ccc(C#N)cc3)cc2-c2ccccc2)c1 | 0.38 | 6.9
COC(=O)c1cccc(-c2ccc(NCc3cncn3Cc3ccc([N+](=O)[O-])cc3)cc2-c2ccccc2)c1 | 0.31 | 5.9
